Published values of several laboratories.
Observed: cell growth or viability

SMILES | cell line | test | conditions | IC50
O=C(NCc1ccccc1)Nc1nc2cc(-c3ccc4ncn(Cc5ccccc5)c(=O)c4c3)ccc2s1 | NCI-H1975 | MTT | 72 h | > 20000 nM
CCCCn1cnc2ccc(-c3ccc(NC(=O)Nc4ccc(Cl)cc4)nc3)cc2c1=O | NCI-H1975 | CCK-8 | 72 h | 2550 nM
O=C(Nc1ccc(F)cc1)Nc1nc2cc(-c3ccc4ncn(CCC5CCCCC5)c(=O)c4c3)ccc2s1 | NCI-H1975 | MTT | 72 h | 5970 nM
Nc1ccn([C@@H]2O[C@H](CO)[C@@H](O)C2(F)F)c(=O)n1 | HEK293 | MTT | 24 h | 24.2 µg/mL
CCC(=O)Nc1nc2cc(-c3ccc4ncn(Cc5ccccc5)c(=O)c4c3)ccc2s1 | NCI-H1975 | MTT | 72 h | > 20000 nM
Cc1cccc(NC(=O)Nc2ccc(-c3ccc4ncn(Cc5ccccc5)c(=O)c4c3)cn2)c1 | NCI-H1975 | CCK-8 | 72 h | > 10000 nM
COc1cccc2c1C(=O)c1c(O)c3c(c(O)c1C2=O)C[C@@](O)(C(=O)CO)C[C@@H]3O[C@H]1C[C@H](N)[C@H](O)[C@H](C)O1 | Pfeiffer | – | 96 h | 90.7 nM
CCCCC(=O)Nc1ccc(-c2ccc3ncn(CCC)c(=O)c3c2)cc1F | NCI-H1975 | CCK-8 | 72 h | 1680 nM
O=C(Nc1ccc(F)cc1)Nc1nc2cc(-c3ccc4ncn(CCN5CCOCC5)c(=O)c4c3)ccc2s1 | NCI-H1975 | MTT | 72 h | 4310 nM
c1ccc(Oc2ccc(Nc3c4c(nc5ccccc35)CCC4)cc2)cc1 | HEK293 | resazurin | 72 h | 11200 nM
COC[C@H](NC(=O)c1ccn(S(C)(=O)=O)c1)C(=O)Nc1nc(-c2cccc(N3C[C@@H](C)O[C@@H](C)C3)n2)cs1 | HCC515 | ATP luminescence | 7 days | 119 nM
COc1ccc(C[C@H](N)C(=O)N[C@H]2[C@@H](O)[C@H](n3cnc4c(N(C)C)ncnc43)O[C@@H]2CO)cc1 | HEK293 | resazurin | 72 h | 720 nM
O=C(Nc1ccc(Cl)cc1)Nc1nc2cc(-c3ccc4ncn(Cc5ccccc5)c(=O)c4c3)ccc2s1 | NCI-H1975 | MTT | 72 h | > 20000 nM
Cc1ncsc1-c1ccc([C@H](C)NC(=O)[C@@H]2C[C@@H](O)CN2C(=O)[C@@H](NC(=O)CN2CCN(c3cc(-c4ccccc4O)nnc3N)CC2)C(C)(C)C)cc1 | HCC515 | ATP luminescence | 7 days | 182 nM
CCCCC(=O)Nc1ccc(-c2ccc3ncn(CCC)c(=O)c3c2)c(C)n1 | NCI-H1975 | CCK-8 | 72 h | 5440 nM
CC(C)(C)c1cnc(CSc2cnc(NC(=O)C3CCN(C(=O)CCCCCCCN4Cc5cc6c(cc5C4)C(=O)N(C4CCC(=O)NC4=O)C6=O)CC3)s2)o1 (centres unmarked) | A673 | MTT | – | 75.4 nM
CCCn1cnc2ccc(-c3ccc(NC(=O)CNCC)nc3)cc2c1=O | NCI-H1975 | CCK-8 | 72 h | 8790 nM
O=C(NCCc1ccccc1)Nc1nc2cc(-c3ccc4ncn(CCN5CCOCC5)c(=O)c4c3)ccc2s1 | NCI-H1975 | MTT | 72 h | 3200 nM
CCCCC(=O)Nc1ccc(-c2ccc3ncn(CC4CC4)c(=O)c3c2)cn1 | NCI-H1975 | CCK-8 | 72 h | 79 nM
CN(C)C(=O)c1cc2cnc(Nc3ccc(-c4ccc5c(=O)cc(N6CCOCC6)oc5c4)cc3)nc2n1C1CCCC1 | HEK293 | ATP luminescence | 72 h | 550 nM
